Results as given in ChEMBL document CHEMBL1123430, “Potential tumor- or organ-imaging agents. 26. Polyiodinated 2-substituted triacylglycerols as hepatographic agents” (J Med Chem, 1986).

How the values were obtained:
Rattus norvegicus [1] = experiment: Distribution of radioactivity of radiolabeled compound in blood of female rats 5 minutes after intravenous administration; type: ADME, organism-based; conditions: in vivo
Rattus norvegicus [2] = experiment: Distribution of radioactivity of radiolabeled compound in heart of female rats 30 minutes after intravenous administration at; type: ADME, organism-based; conditions: in vivo, 0.5 h
Rattus norvegicus [3] = experiment: Distribution of radioactivity of radiolabeled compound in blood of female rats 30 minutes after intravenous administration; type: ADME, organism-based; conditions: in vivo, 0.5 h
Rattus norvegicus [4] = experiment: Distribution of radioactivity of radiolabeled compound in heart of female rats 5 minutes after intravenous administration; type: ADME, organism-based; conditions: in vivo
Rattus norvegicus [5] = experiment: Distribution of radioactivity of radiolabeled compound in kidney of female rats 30 minutes after intravenous administration; type: ADME, organism-based; conditions: in vivo, 0.5 h
Rattus norvegicus [6] = experiment: Distribution of radioactivity of radiolabeled compound in kidney of female rats 5 minutes after intravenous administration; type: ADME, organism-based; conditions: in vivo
Rattus norvegicus [7] = experiment: Distribution of radioactivity of radiolabeled compound in liver of female rats 30 minutes after intravenous administration; type: ADME, organism-based; conditions: in vivo, 0.5 h
Rattus norvegicus [8] = experiment: Distribution of radioactivity of radiolabeled compound in liver of female rats 5 minutes after intravenous administration; type: ADME, organism-based; conditions: in vivo
Rattus norvegicus [9] = experiment: Distribution of radioactivity of radiolabeled compound in lung of female rats 30 minutes after intravenous administration; type: ADME, organism-based; conditions: in vivo, 0.5 h
Rattus norvegicus [10] = experiment: Distribution of radioactivity of radiolabeled compound in lung of female rats 5 minutes after intravenous administration; type: ADME, organism-based; conditions: in vivo
Rattus norvegicus [11] = experiment: Percentage […]/CH3OH extract of the radiolabeled compound in rat liver 30 minutes after iv administration; type: functional
How it was run: (§1)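 Liver and plasma were taken at 5 or 30 min. Plasma was extracted by a modified Folch procedure, and liver was homogenized and extracted. Extracts were run on TLC in hexane/ethyl acetate (5:2) for esters or THF/hexane (1:1) for acids, with unlabeled compound as reference. Plates were cut into 1-cm strips and counted. Values are percent ± SEM, n = 3-5.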

Rattus norvegicus [12] = experiment: Percentage […]/CH3OH extract of the radiolabeled compound in rat liver 5 minutes after iv administration; type: functional; how it was run: as §1
Rattus norvegicus [13] = experiment: Percentage […]/CH3OH extract of the radiolabeled compound in rat plasma 30 minutes after iv administration; type: functional; how it was run: as §1
Rattus norvegicus [14] = experiment: Percentage […]/CH3OH extract of the radiolabeled compound in rat plasma 5 minutes after iv administration; type: functional; how it was run: as §1
Rattus norvegicus [15] = experiment: Percentage parent compound in rat liver 30 minutes after iv administration of the radiolabeled compound by thin-layer chromatography; type: functional; how it was run: as §1
Rattus norvegicus [16] = experiment: Percentage parent compound in rat liver 5 minutes after iv administration of the radiolabeled compound by thin-layer chromatography; type: functional; how it was run: as §1
Rattus norvegicus [17] = experiment: Percentage parent compound in rat plasma 30 minutes after iv administration of the radiolabeled compound by thin-layer chromatography; type: functional; how it was run: as §1
Rattus norvegicus [18] = experiment: Percentage parent compound in rat plasma 5 minutes after iv administration of the radiolabeled compound by thin-layer chromatography; type: functional; how it was run: as §1
Rattus norvegicus [19] = experiment: Polyacrylamide Gel Electrophoresis (PAGE) analysis of rat plasma 30 minutes after intravenous administration of radiolabeled compound in high density lipoprotein; type: functional, organism-based
How it was run: (§2)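 Gels were sectioned and counted in a γ counter. Radioactivity in each band (stacking gel, LDL, HDL, albumin, below albumin) is expressed as a percentage of the total radioactivity applied to the gel, ± SEM, n = 3-5.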

Rattus norvegicus [20] = experiment: Polyacrylamide Gel Electrophoresis (PAGE) analysis of rat plasma 30 min after intravenous administration of radiolabeled compound in low-density lipoprotein; type: functional, organism-based; how it was run: as §2
Rattus norvegicus [21] = experiment: Polyacrylamide Gel Electrophoresis (PAGE) analysis of rat plasma 30 min after intravenous administration of radiolabeled compound in stacking gel; type: functional, organism-based; how it was run: as §2
Rattus norvegicus [22] = experiment: Polyacrylamide Gel Electrophoresis (PAGE) analysis of rat plasma 5 minutes after intravenous administration of radiolabeled compound in high density lipoprotein; type: functional, organism-based
How it was run: (§3)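 ¹²⁵I-labeled compound, radioiodinated by exchange in a pivalic acid melt, solubilized in normal saline with Tween 20 and given iv to adult female Sprague–Dawley rats (200–250 g), 5–30 μCi/animal, 3–4 rats per time point. Plasma was run on polyacrylamide gels. Gels were sectioned and gamma counted. Radioactivity per band (stacking gel, LDL, HDL, albumin, below albumin) is given as % of total applied; mean ± SEM, n = 3-5.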

Rattus norvegicus [23] = experiment: Polyacrylamide Gel Electrophoresis (PAGE) analysis of rat plasma 5 minutes after intravenous administration of radiolabeled compound in low-density lipoprotein; type: functional, organism-based; how it was run: as §3
Rattus norvegicus [24] = experiment: Polyacrylamide Gel Electrophoresis (PAGE) analysis of rat plasma 5 minutes after intravenous administration of radiolabeled compound in stacking gel; type: functional, organism-based; how it was run: as §3
Rattus norvegicus [25] = experiment: Polyacrylamide Gel Electrophoresis (PAGE) analysis of rat plasma 5 min after intravenous administration of radiolabeled compound (below albumin); type: functional, organism-based; how it was run: as §2
Rattus norvegicus [26] = experiment: Polyacrylamide Gel Electrophoresis (PAGE) analysis of rat plasma 5 min after intravenous administration of radiolabeled compound in albumin; type: functional, organism-based; how it was run: as §2
Rattus norvegicus [27] = experiment: Polyacrylamide Gel Electrophoresis (PAGE) analysis of rat plasma 30 min after intravenous administration of radiolabeled compound (below albumin); type: functional, organism-based; how it was run: as §2
Rattus norvegicus [28] = experiment: Polyacrylamide Gel Electrophoresis (PAGE) analysis of rat plasma 30 min after intravenous administration of radiolabeled compound in albumin; type: functional, organism-based; how it was run: as §2
Rattus norvegicus [29] = experiment: Distribution of radioactivity of radiolabeled compound in heart of female rats 30 minutes after intravenous administration; type: ADME, organism-based; conditions: in vivo, 0.5 h
Rattus norvegicus [30] = experiment: Polyacrylamide Gel Electrophoresis (PAGE) analysis of rat plasma 30 minutes after intravenous administration of radiolabeled in stacking gel; type: functional, organism-based; how it was run: as §2
Rattus norvegicus [31] = experiment: Polyacrylamide Gel Electrophoresis (PAGE) analysis of rat plasma 30 min after intravenous administration of radiolabeled compound ( below albumin); type: functional, organism-based; how it was run: as §2
Rattus norvegicus [32] = experiment: Polyacrylamide Gel Electrophoresis (PAGE) analysis of rat plasma 30 min after intravenous administration of radiolabeled compound in low density lipoprotein; type: functional, organism-based; how it was run: as §2
Rattus norvegicus [33] = experiment: Polyacrylamide Gel Electrophoresis (PAGE) analysis of rat plasma 5 minutes after intravenous administration of radiolabeled compound (below albumin ); type: functional, organism-based; how it was run: as §3
Rattus norvegicus [34] = experiment: Polyacrylamide Gel Electrophoresis (PAGE) analysis of rat plasma 5 minutes after intravenous administration of radiolabeled compound at in high density lipoprotein; type: functional, organism-based; how it was run: as §3
Rattus norvegicus [35] = experiment: Polyacrylamide Gel Electrophoresis (PAGE) analysis of rat plasma 30 min after intravenous administration of radiolabeled compound at in high density; type: functional, organism-based; how it was run: as §2
Rattus norvegicus [36] = experiment: Polyacrylamide Gel Electrophoresis (PAGE) analysis of rat plasma 5 min after intravenous administration of radiolabeled compound concentration of albumin; type: functional, organism-based; how it was run: as §2
Rattus norvegicus [37] = experiment: Polyacrylamide Gel Electrophoresis (PAGE) analysis of rat plasma after intravenous administration of radiolabeled compound in high density lipoprotein; type: functional, organism-based; how it was run: as §3
Rattus norvegicus [38] = experiment: Polyacrylamide Gel Electrophoresis (PAGE) analysis of rat plasma 30 min after intravenous administration of radiolabeled compound ( below albumin ); type: functional, organism-based; how it was run: as §2
Rattus norvegicus [39] = experiment: Polyacrylamide Gel Electrophoresis (PAGE) analysis of rat plasma 5 minutes after intravenous administration of radiolabeled compound in albumin; type: functional, organism-based; how it was run: as §3
Rattus norvegicus [40] = experiment: Polyacrylamide Gel Electrophoresis (PAGE) analysis of rat plasma after intravenous administration of radiolabeled compound at concentration of low-density lipoprotein; type: functional, organism-based; how it was run: as §3
Rattus norvegicus [41] = experiment: Polyacrylamide Gel Electrophoresis (PAGE) analysis of rat plasma after intravenous administration of radiolabeled compound concentration of stacking gel; type: functional, organism-based; how it was run: as §3
Rattus norvegicus [42] = experiment: Polyacrylamide Gel Electrophoresis (PAGE) analysis of rat plasma 30 minutes after intravenous administration of radiolabeled compound (below albumin ); type: functional, organism-based; how it was run: as §2
Rattus norvegicus [43] = experiment: Polyacrylamide Gel Electrophoresis (PAGE) analysis of rat plasma 30 minutes after intravenous administration of radiolabeled compound concentration of stacking gel; type: functional, organism-based; how it was run: as §2
Rattus norvegicus [44] = experiment: Polyacrylamide Gel Electrophoresis (PAGE) analysis of rat plasma 30 minutes after intravenous administration of radiolabeled compound in albumin; type: functional, organism-based; how it was run: as §2
Rattus norvegicus [45] = experiment: Polyacrylamide Gel Electrophoresis (PAGE) analysis of rat plasma 30 minutes after intravenous administration of radiolabeled compound in low-density lipoprotein; type: functional, organism-based; how it was run: as §2
Rattus norvegicus [46] = experiment: Polyacrylamide Gel Electrophoresis (PAGE) analysis of rat plasma 5 minutes after intravenous administration of radiolabeled compound (below albumin); type: functional, organism-based; how it was run: as §3

Row | Dose (Rattus norvegicus [1]) [%] | Dose (Rattus norvegicus [3]) [%] | Dose (Rattus norvegicus [4]) [%] | Dose (Rattus norvegicus [5]) [%] | Dose (Rattus norvegicus [6]) [%] | Dose (Rattus norvegicus [7]) [%] | Dose (Rattus norvegicus [8]) [%] | Dose (Rattus norvegicus [9]) [%] | Dose (Rattus norvegicus [10]) [%] | Dose (Rattus norvegicus [29]) [%] | SMILES | Concentration (Rattus norvegicus [19]) [%] | Concentration (Rattus norvegicus [22]) | Concentration (Rattus norvegicus [23]) [%] | Concentration (Rattus norvegicus [24]) [%] | Concentration (Rattus norvegicus [26]) | Concentration (Rattus norvegicus [28]) | also measured
1 | 2.5 | 1.42 | 0.49 | 1.29 | 0.42 | 5.97 | 4.07 | 1.72 | 3.16 | – | CCCCCCCCCCCCCCCC(=O)OCC(COC(=O)CCCCCCCCCCCCCCC)OC(=O)CCCCCCCCCCCCCCCCc1c(I)cc(I)c(N)c1I | 27 | 48.1 | 12.6 | 4.6 | 32.1 | 44.6 | Dose (Rattus norvegicus [2]): 0.74%; Activity (Rattus norvegicus [11]): 47.2%; Activity (Rattus norvegicus [12]): 44.3%; Activity (Rattus norvegicus [13]): 71.3%; Activity (Rattus norvegicus [14]): 83.8%; Activity (Rattus norvegicus [15]): 40.8%; Activity (Rattus norvegicus [16]): 24%; Activity (Rattus norvegicus [17]): 23.8%; Activity (Rattus norvegicus [18]): 32.6%; Concentration (Rattus norvegicus [20]): 8.6; Concentration (Rattus norvegicus [21]): 10.9; Concentration (Rattus norvegicus [25]): 2.7; Concentration (Rattus norvegicus [27]): 9
2 | 2.52 | 1.15 | 4 | 1.54 | 2.44 | 0.77 | 1.08 | 0.45 | 1.02 | 4.14 | Nc1c(I)cc(I)c(CCC(=O)O)c1I | – | – | 2.4 | 4.6 | – | 51.5 | Concentration (Rattus norvegicus [30]): 11; Concentration (Rattus norvegicus [31]): 10.8; Concentration (Rattus norvegicus [32]): 6.9; Concentration (Rattus norvegicus [33]): 4.1; Concentration (Rattus norvegicus [34]): 5.3%; Concentration (Rattus norvegicus [35]): 13.3%; Concentration (Rattus norvegicus [36]): 83.6
3 | 2.19 | 1.21 | 0.74 | 0.52 | 0.71 | 1.46 | 1.64 | 0.61 | 0.81 | 0.46 | CCC(Cc1c(I)cc(I)c(N)c1I)C(=O)O (stereo not drawn) [IOPANOIC ACID] | – | 19.8 | 0.5 | 0.6 | 77.5 | 78.4 | Concentration (Rattus norvegicus [37]): 8.7%; Concentration (Rattus norvegicus [38]): 6.7%; Concentration (Rattus norvegicus [39]): 77.5; Concentration (Rattus norvegicus [40]): 2.2; Concentration (Rattus norvegicus [41]): 3.9
4 | 2.25 | 1.23 | 1.06 | 1.01 | 0.48 | 4.37 | 6.3 | 0.84 | 1.11 | 1.01 | Nc1c(I)cc(I)c(CCCCCCCCCCCCCCCCC(=O)O)c1I | 18.5 | 26.6 | 4.7 | 5.2 | 60 | – | Concentration (Rattus norvegicus [42]): 10%; Concentration (Rattus norvegicus [43]): 7.6; Concentration (Rattus norvegicus [44]): 60.6; Concentration (Rattus norvegicus [45]): 3.2%; Concentration (Rattus norvegicus [46]): 3.5
